# Active and inactive are the calls of the source. No cut-off for these calls is given here.
# How the values were obtained:
# HL-60 [1] = assay: Induction of apoptosis in human HL60 cells assessed as decrease in procaspase-3 level at 30 uM after 24 hrs by Western blot analysis; type: functional, cell-based
# In short: (§1)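 HL60 cells (4 × 10^5) exposed to 30 μM final compound for 8 and 24 h, then lysed. Total protein was run on 15% SDS-PAGE and transferred to PVDF. Membranes were probed overnight at 4 °C with antibodies to caspase-3, cleaved caspase-3, caspase-8 and caspase-9, with β-actin as loading control.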
# HL-60 [2] = assay: Induction of apoptosis in human HL60 cells assessed as increase in cleaved caspase-9 level at 30 uM after 24 hrs by Western blot analysis; type: functional, cell-based; in short: as §1
# SK-BR-3 = assay: Cytotoxicity against human SK-BR-3 cells assessed as cell viability after 48 hrs by MTT assay; type: functional, cell-based; conditions: SK-BR-3, 48 h
# In short: (§2)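 Cells seeded at 3 × 10^3 per well and exposed to compounds from 1 × 10^-4 to 1 × 10^-6 M for 48 h. MTT was then added for 3 h, formazan dissolved in 0.04 M HCl in 2-propanol, and absorbance read at 570 nm against 630 nm. IC50 is the concentration giving 50% growth inhibition, from triplicate assays.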
# HL-60 [3] = assay: Selectivity index, ratio of IC50 for human RPMI 1788 cells to IC50 for human HL60 cells; type: functional
# HL-60 [4] = assay: Induction of apoptosis in human HL60 cells assessed as non-viable cells at 30 uM after 8 hrs using annexin-V FITC and PI staining by flow cytometry; type: functional
# In short: (§3)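 HL60 cells (1 × 10^5) exposed to 30 μM final compound for 8 or 24 h. Cells were washed in annexin-binding buffer, stained with annexin V-FITC and PI for 10 min, and analyzed by flow cytometry (FL1 and FL2). Quadrants: early apoptotic annexin+/PI−, late apoptotic double positive, necrotic annexin−/PI+. Values are means of three experiments.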
# HL-60 [5] = assay: Induction of apoptosis in human HL60 cells assessed as decrease in procaspase-8 level at 30 uM after 24 hrs by Western blot analysis; type: functional, cell-based; in short: as §1
# HL-60 [6] = assay: Induction of apoptosis in human HL60 cells assessed as non-viable cells at 30 uM after 24 hrs using annexin-V FITC and PI staining by flow cytometry; type: functional; in short: as §3
# HL-60 [7] = assay: Induction of apoptosis in human HL60 cells assessed as increase in cleaved caspase-3 level at 30 uM after 24 hrs by Western blot analysis; type: functional, cell-based; in short: as §1
# [8] = Cytotoxicity against human CRL1579 cells assessed as cell viability after 48 hrs by MTT assay; type: functional, cell-based; in short: as §2
# HL-60 [9] = assay: Induction of apoptosis in human HL60 cells assessed as early apoptotic cells at 30 uM after 8 hrs using annexin-V FITC and PI staining by flow cytometry; type: functional; in short: as §3
# HL-60 [10] = assay: Induction of apoptosis in human HL60 cells assessed as decrease in procaspase-9 level at 30 uM after 24 hrs by Western blot analysis; type: functional, cell-based; in short: as §1
# HL-60 [11] = assay: Induction of apoptosis in human HL60 cells assessed as viable cells at 30 uM after 8 hrs using annexin-V FITC and PI staining by flow cytometry; type: functional; conditions: HL-60, 8 h, read-out: Activity; in short: as §3
# HL-60 [12] = assay: Cytotoxicity against human HL60 cells assessed as cell viability after 48 hrs by MTT assay; type: functional, cell-based; conditions: HL-60, 48 h; in short: as §2
# HL-60 [13] = assay: Induction of apoptosis in human HL60 cells assessed as viable cells at 30 uM after 24 hrs using annexin-V FITC and PI staining by flow cytometry; type: functional; conditions: HL-60, 24 h, read-out: Activity; in short: as §3
# HL-60 [14] = assay: Induction of apoptosis in human HL60 cells assessed as early apoptotic cells at 30 uM after 24 hrs using annexin-V FITC and PI staining by flow cytometry; type: functional; in short: as §3
# HL-60 [15] = assay: Induction of apoptosis in human HL60 cells assessed as increase in cleaved caspase-8 level at 30 uM after 24 hrs by Western blot analysis; type: functional, cell-based; in short: as §1
# [16] = Cytotoxicity against human AZ-521 cells assessed as cell viability after 48 hrs by MTT assay; type: functional, cell-based; conditions: AZ-521, 48 h; in short: as §2
# HL-60 [17] = assay: Induction of apoptosis in human HL60 cells assessed as late apoptotic cells at 30 uM after 8 hrs using annexin-V FITC and PI staining by flow cytometry; type: functional; in short: as §3
# A549 = assay: Cytotoxicity against human A549 cells assessed as cell viability after 48 hrs by MTT assay; type: functional, cell-based; conditions: A549, 48 h; in short: as §2
# HL-60 [18] = assay: Induction of apoptosis in human HL60 cells assessed as late apoptotic cells at 30 uM after 24 hrs using annexin-V FITC and PI staining by flow cytometry; type: functional; in short: as §3
# [19] = Cytotoxicity against human RPMI 1788 cells assessed as cell viability after 48 hrs by MTT assay; type: cell-based; conditions: RPMI-1788, 48 h; in short: as §2
Compound,Activity (HL-60 [1]),Activity (HL-60 [2]),IC50 (SK-BR-3),Ratio IC50 (HL-60 [3]),Activity (HL-60 [4]),Activity (HL-60 [5]),Activity (HL-60 [6]),Activity (HL-60 [7]),IC50 [8],Activity (HL-60 [9]),Activity (HL-60 [10]),viability at 30 µM (HL-60 [11]),IC50 (HL-60 [12]),viability at 30 µM (HL-60 [13]),Activity (HL-60 [14]),Activity (HL-60 [15]),IC50 [16],Activity (HL-60 [17]),IC50 (A549),Activity (HL-60 [18]),other results
CC1(C)C(=O)C=C[C@]2(C)[C@H]3CC[C@@]4(C)[C@H](c5ccoc5)C(=O)[C@H]5O[C@]54[C@]3(C)[C@H](OC(=O)c3ccccc3)C[C@@H]12,Active,Active,> 20 µM,5.19,1.4%,Active,4.5%,Active,> 20 µM,38.7%,Active,56.9%,3.1 µM,28.2%,51.8%,Active,8.4 µM,3%,> 20 µM,15.5%,IC50 [19]: 16.1 µM
CC1(C)C(=O)C=C[C@]2(C)[C@H]3CC[C@@]4(C)[C@H](c5ccoc5)OC(=O)[C@H]5O[C@]54[C@]3(C)[C@H](OC(=O)c3ccccc3)C[C@@H]12,Active,Active,> 20 µM,0.69,0.7%,Active,3%,Active,> 20 µM,10.5%,Active,88.1%,2.9 µM,9.9%,41.4%,Active,> 20 µM,0.7%,> 20 µM,45.7%,IC50 [19]: 2 µM
COC(=O)C[C@H]1[C@]2(C)C3=C(C)[C@H](c4ccoc4)C[C@H]3O[C@@H]2[C@@H]2OC[C@]3(C)C=CC(=O)[C@@]1(C)[C@@H]23,Active,Active,1.7 µM,1,3.5%,Active,3.4%,Active,14.2 µM,10.9%,Active,73.7%,2.7 µM,49.8%,18.7%,Active,2.4 µM,11.8%,9.3 µM,28.1%,IC50 [19]: 2.7 µM
CC(=O)O[C@@H]1C[C@H]2C(C)(C)C(=O)C=C[C@]2(C)[C@H]2CC[C@]3(C)OC(=O)C=C3[C@@]21C,,,> 20 µM,,,,,,> 20 µM,,,,> 20 µM,,,,> 20 µM,,> 20 µM,,
CC(=O)O[C@@H]1C[C@H]2C(C)(C)C(=O)C=C[C@]2(C)[C@H]2CC[C@]3(C)C(=CC(=O)[C@@H]3c3ccoc3)[C@@]21C [17-EPIAZADIRADIONE],,,> 20 µM,,,,,,> 20 µM,,,,12.6 µM,,,,> 20 µM,,> 20 µM,,

# Reference: ChEMBL document CHEMBL1773010, “Cytotoxic and apoptosis-inducing activities of limonoids from the seeds of Azadirachta indica (neem)” (J Nat Prod, 2011)
